# High-throughput results (PubChem BioAssay)
# Measles CPE: protection of cells from measles virus | Measles virus-infected cells, CPE protection, absorbance | protection (pct of control), % at 4 µM | actives 1.5% (n = 140,000) | AID 841; in the data active means protection mostly above about 24%, no sharp cut-off; inactive means mostly below about 26%
# ABCB1 block: human ABCB1 inhibition, ABCG2 as counter-screen; inhibition, % at 6.6 µM; CCRF-Adr cells, JC-1 efflux, flow cytometry; P08183; actives 0.067% (n = 190,000); AID 1326; in the data active means inhibition above about 40%;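 further: 0% = vehicle and 100% = reference inhibitor; higher value means more JC-1 retained so stronger ABCB1 efflux block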
# FLuc stim CS: affects firefly luciferase, flagging false hits in luciferase stimulation screens; P08659; ATPlite luciferase biochemical, luminescence, 10 min; 0 = ATP-free wells, 1 = DMSO control; activation factor at 10 µM; 200,000 tested, under 10 active; AID 1027;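 active means luciferase activation factor, scaled between plate controls, of at least 2 with compound at 10 µM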
#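 Assay system: Luciferase/luciferin detection reagent, cell-free biochemical luciferase assay / Also added: ATP substrate / Schedule: 10 min at ambient temperature / Measured by: luminescence measurement of luciferase light output / Benchmarks: low control with PBS replacing ATP, high control enzyme plus ATP without compound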
# ABCG2 block: inhibitors of human ABCG2 transporter, ABCB1 counter-screen; Q9UNQ0; IgMXP3 cells, JC-1 efflux, flow cytometry; inhibition, % at 6.6 µM; actives 0.1% (n = 190,000); AID 1325;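 active means inhibition above 80%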;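 further: 0% = DMSO and 100% = nicardipine control wells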
# Target sequence (Q9UNQ0 whole entry, looked up): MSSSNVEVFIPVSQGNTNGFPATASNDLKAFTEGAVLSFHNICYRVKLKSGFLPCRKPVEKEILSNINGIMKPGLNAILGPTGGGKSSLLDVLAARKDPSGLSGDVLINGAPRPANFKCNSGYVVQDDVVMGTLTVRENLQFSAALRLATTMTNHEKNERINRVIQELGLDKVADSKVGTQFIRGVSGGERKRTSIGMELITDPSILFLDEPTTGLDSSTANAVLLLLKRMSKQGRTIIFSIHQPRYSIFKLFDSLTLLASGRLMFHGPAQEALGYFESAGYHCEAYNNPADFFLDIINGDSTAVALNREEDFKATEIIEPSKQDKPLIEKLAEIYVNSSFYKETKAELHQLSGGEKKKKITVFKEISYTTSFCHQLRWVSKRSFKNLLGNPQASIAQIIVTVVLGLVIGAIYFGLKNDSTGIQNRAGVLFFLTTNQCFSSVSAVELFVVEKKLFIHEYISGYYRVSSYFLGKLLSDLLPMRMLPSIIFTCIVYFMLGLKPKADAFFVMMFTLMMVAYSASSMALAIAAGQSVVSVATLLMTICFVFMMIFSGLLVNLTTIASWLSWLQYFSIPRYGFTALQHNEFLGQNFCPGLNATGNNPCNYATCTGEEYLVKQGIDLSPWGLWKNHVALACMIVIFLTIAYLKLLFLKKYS
#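 Test system: IgMXP3 cells (ABCG2) mixed with DDAO far-red-labelled CCRF-Adr cells (ABCB1). Reagent: JC-1 transporter substrate. Compound dosing: single test compound dose, 6.6 µM final. Times: 10 min compound exposure, 25 °C. Detection: flow cytometry of retained JC-1 fluorescence. Read-out basis: efflux inhibition in percent versus controls. Controls: nicardipine and DMSO wells.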
# FLuc inh counter: Photinus pyralis luciferase inhibition counter-screen | ATPLite firefly luciferase biochemical luminescence, 10 min | inhibition, % at 10 µM | P08659 | AID 1006 | actives 1.5% (n = 200,000);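 active means inhibition above about 50% when tested at 10 µM, limit read from the data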
# DTT redox prof: compounds producing H2O2 with reducing agent – biochemical, NIH compound library profiling, artefact control for MLSCN library redox annotation, primary screen; DTT-dependent redox cycling H2O2, phenol red/HRP absorbance; 100% = 100 µM peroxide control, 0% = buffer; activation, % at 10 µM; actives 0.03% (n = 200,000);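 active means activation of at least 50% relative to the plate's high and low controls in the primary single-dose screen; inactive means activation below 50%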;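 further: compound incubated with DTT at 0.8 mM final as the reducing agent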
# The depositor's hits bear a star; · = no result given. Most compounds without a hit are left out; they make up all but 2.7% or so of the library.
SMILES,Measles CPE,ABCB1 block,FLuc stim CS,ABCG2 block,FLuc inh counter,DTT redox prof
O=C(NCc1ccco1)C(c1ccccc1)N(Cc1ccccc1)C(=O)Cn1nnc2ccccc21 (configuration not stated),40.9*,4.1,1.1,3.1,-7.9,3.4
O=C(NCC1CCCO1)c1c(O)c2cccc3c2n(c1=O)CC3 (configuration not stated),55.4*,0.5,1,5.2,-2.4,-0.3
O=C(Nc1cccc(F)c1)c1cc(S(=O)(=O)N2CCC3(CC2)OCCO3)ccc1F,·,0.5,1.1,3.3,-5.4,-1.5
O=C(NC1CC1)c1cc2c(F)cccc2s1,·,1.0,0.9,8.0,5.8,-1.5
COc1cccc2cc(C(=O)N3C(C)CCCC3C)c(=O)oc12 (configuration not stated),18.6*,0.1,1,3.6,-2.5,1.3
CC1CC(C)CN(c2ncc3c(n2)CC(c2ccccc2)CC3=O)C1 (configuration not stated),41.9*,-1.3,1,0.3,-2.2,-0.9
O=c1c2ccccc2nc(N/N=C/c2c(O)ccc3ccccc23)n1O,2.6,-0.8,0.1,-2.7,87.9*,-9.6
Cc1ccc(NC(=O)Cn2nnc(-c3ccccc3-n3cnnn3)n2)c(C)c1,·,0.1,1.1,-0.2,-7.7,-0.6
Cc1ccc(CNCC(=O)Nc2cccc(S(=O)(=O)NC3=NCCCCC3)c2)cc1,·,0.6,1.1,7.5,-6.7,0.1
CN(C)S(=O)(=O)c1ccc(NC(=O)COC(=O)CC2CC3CCC2C3)cc1 (configuration not stated),·,0.4,1,4.3,-3.7,9.5
CS(=O)(=O)c1cnc2c(-c3ccsc3)cnn2c1N,·,2.1,0.4,23.4,62.3*,-0.5
Cc1ccc(/C=N/Nc2nc3ccccc3s2)o1,20.1,-4.0,0.4,-7.3,60.3*,-0.4
CCC1CCCCN1S(=O)(=O)c1ccc(S(=O)(=O)N(Cc2cccs2)C2CC2)cc1 (configuration not stated),42.2*,1.8,1,3.2,-3.8,-2.8
O=C(Cc1cccs1)Nc1cccc(-c2nc3cc4ccccc4cc3[nH]2)c1,9.0,-0.3,0.2,-3.9,75.4*,-0.1
COc1ccc(-c2cc(C(=O)NC3=NCCS3)c3ccccc3n2)cc1OC,·,1.5,0.8,7.7,19.9,-2.1
CS(=O)(=O)c1cnc2c(S(=O)(=O)c3ccccc3)cnn2c1N,·,-0.1,1,1.1,-3.8,-0.6
Cc1ccc(NC(=O)c2ccc(CSc3nnc(-c4ccncc4)n3C)cc2)c(C)c1,99.9*,0.8,0.9,3.6,12.0,-8.9
N#C/C(=C\c1cccs1)C(=O)NCc1ccccc1,4.6,0.2,1,2.3,4.8,0.8
Cc1nc(=O)cc(-c2ccccc2)n1-c1ccccc1,36.3*,0.7,1,6.6,-3.5,0.4
O=C(N/N=C\c1ccccn1)c1ccccc1O,·,0.1,0.3,15.5,69.0*,-0.9
O=C(/C=C/c1cccc([N+](=O)[O-])c1)Nc1cccc(NC(=O)c2ccco2)c1,13.3,0.3,1,-6.0,-0.7,0.8
CSc1nc2c(c(=O)n1-c1ccc(F)cc1)SCC2,44.0*,-0.2,1.1,0.1,-10.1,0.6
Cc1cc(NC(=O)c2ccccc2-c2ccccc2)ccc1Br,7.3,2.6,1,48.3,0.6,-0.8
Cc1nc2ccccn2c1C(=O)NC1CCCC1,·,0.3,1.1,1.1,-11.5,-0.7
O=C(NC1=NCCS1)c1sc2ccccc2c1Cl,5.4,0.3,0.4,9.3,56.4*,-3.5
SMILES,Measles CPE,ABCB1 block,FLuc stim CS,ABCG2 block,FLuc inh counter,DTT redox prof
CC(C)(C)N=Cc1cc(-c2ccccc2)sc1O,40.7*,0.4,0.8,3.1,17.3,6.6
O=C(Nc1cccnc1Cl)c1ccc2c(Cl)c3c(nc2c1)CCC3,·,0.9,0.1,5.0,90.6*,-0.7
O=C(NC(=S)N1CCc2ccccc21)c1ccccc1,18.1,-2.4,0.5,-17.1,51.9*,-0.1
c1ccc(-c2nc3c([nH]2)CCc2nonc2-3)cc1,·,-0.1,1,1.5,3.0,-0.1
N#Cc1cc2c(nc1SCC(=O)Nc1nccs1)CCCCC2,34.3*,0.2,1,2.4,-3.7,1.2
CCOC(=O)c1c(NC(=O)C(=O)N/N=C/c2ccccc2O)sc2c1CCCCC2,7.2,-0.3,1,-4.6,0.3,0.6
O=C(NCC1CCCC(CNC(=O)N2CCc3ccccc32)C1)N1CCc2ccccc21 (configuration not stated),6.7,2.5,1.1,49.5,-7.5,0.2
CC(C)OC(=O)CSc1nnc(CNc2nc(-c3ccccc3)cs2)n1C,5.9,1.2,1.1,5.8,-8.0,-1.3
O=c1c2ccccc2cnn1-c1ccc(Cl)cc1,20.4,0.7,0.6,20.6,42.4,0.4
COc1cccc(C=Nc2ccccc2C#N)c1O,7.5,1.0,0.1,2.9,88.9*,0.3
Cc1ccc2c(c1)sc(=NC(=O)c1cccs1)n2C,·,-0.4,0.1,1.5,94.6*,-1.3
N#C/C(=C\c1ccccc1)c1nc2ncccc2[nH]1,55.8*,0.7,0.9,4.6,14.2,-3.8
COc1cccc(/C=C/C(=O)NCc2cn3cc(Cl)ccc3n2)c1,·,0.6,1,4.4,-3.7,0.9
Cc1ccc(NC(=O)c2cn(-c3cccc(C)n3)cn2)cc1,4.2,0.0,0.9,0.5,6.7,3.0
COC(=O)c1nc(NC(=O)C(C)(C)C)n[nH]1,35.8*,0.2,1,3.7,-0.4,-0.5
O=C(CN1C(=O)C2CCCCC2C1=O)OCC(=O)c1ccc(Cl)s1 (configuration not stated),·,0.6,1,1.4,-1.5,-0.3
O=C(Nc1ccc2nc3ccccc3nc2c1)c1ccccc1,9.2,-1.2,0.3,-10.6,66.0*,0.2
COC(=O)c1cccc(CSc2nc3ccccc3[nH]2)c1,3.1,0.5,0.4,0.8,59.6*,-0.1
COc1ccc(/C=C2/SC(=O)N(CCC(=O)Nc3ccccc3)C2=O)cc1OC,3.5,-0.2,1,-0.4,1.9,0.6
O=C(Cc1ccccc1F)Nc1nc(-c2cccs2)cs1,56.5*,0.8,0.9,6.1,11.0,1.3
COc1ccc(CN2CCN(C(=O)C3CCC(CNS(=O)(=O)c4ccccc4)CC3)CC2)c(OC)c1OC (configuration not stated),·,0.7,1,3.3,3.7,-0.7
COc1cccc2cc(C(=O)N3CCCCC3C)c(=O)oc12 (configuration not stated),2.6,0.6,1,4.2,-2.5,1.0
Cc1ccccc1NC(=O)c1ccc(CN2CCC(Cc3ccccc3)CC2)cc1,50.7*,1.9,1.1,5.2,-5.4,1.5
COc1ccc(C(=O)O/N=C(\C)c2nccs2)cc1,·,-1.9,0.1,0.2,91.7*,0.7
Cn1c(Cl)c(C(=O)Nc2ccc(Cl)cc2)c2ccccc21,1.3,1.8,0.9,23.9,10.7,-2.0
Cc1cc(C)c(N=Cc2c(O)n(-c3nccs3)c(=O)c3ccccc23)c(C)c1,2.9,4.0,1,11.3,-3.2,0.5
